According to ChEMBL document CHEMBL1129944, “[[(Arylpiperazinyl)alkyl]thio]thieno[2,3-d]pyrimidinone derivatives as high-affinity, selective 5-HT1A receptor ligands” (J Med Chem, 1997):

How the values were obtained:
[1] = target: 5-hydroxytryptamine receptor 2A (Rattus norvegicus, UniProt P14842); experiment: In vitro inhibitory concentration against radioligand [3H]ketanserin binding to 5-hydroxytryptamine 2A receptor in rat cortical membrane; format: cell membranes
Summary of the method: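 Cortex from male rats (~150 g) was washed in Tris-HCl pH 7.4 and incubated in 50 mM Tris-HCl pH 7.7. [3H]ketanserin 0.7 nM final, 15 min at 37 °C; nonspecific binding with methysergide. Filtration and scintillation counting; concentration inhibiting binding by 50% derived from dose-inhibition curves.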

[2] = target: T1, 5-hydroxytryptamine receptor 1A (Rattus norvegicus, UniProt P19327); experiment: In vitro inhibitory concentration against radioligand [3H]8-OH-DPAT binding to 5-hydroxytryptamine 1A receptor in rat hippocampal membrane.; format: cell membranes, Hippocampus
T1 sequence (P19327 whole entry): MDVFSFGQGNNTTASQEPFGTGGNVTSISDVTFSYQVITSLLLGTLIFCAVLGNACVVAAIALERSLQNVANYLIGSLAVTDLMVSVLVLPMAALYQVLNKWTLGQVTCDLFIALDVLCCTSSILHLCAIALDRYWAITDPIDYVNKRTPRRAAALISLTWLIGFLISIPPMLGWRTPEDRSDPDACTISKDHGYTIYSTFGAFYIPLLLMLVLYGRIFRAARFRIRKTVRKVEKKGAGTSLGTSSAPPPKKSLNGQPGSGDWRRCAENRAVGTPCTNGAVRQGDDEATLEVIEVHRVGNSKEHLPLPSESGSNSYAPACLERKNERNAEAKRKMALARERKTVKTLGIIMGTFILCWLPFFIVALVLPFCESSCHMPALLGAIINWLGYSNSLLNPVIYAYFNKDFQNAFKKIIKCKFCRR
Summary of the method: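 Rat hippocampal membranes (male SD rats, ~150 g) were washed in 50 mM Tris-HCl pH 7.4, including 10 min at 37 °C. Incubation buffer contained 4 mM CaCl2 and 10 μM pargyline. Filtered onto GF/B and counted; 50% inhibitory concentration from fitted curves.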

[3] = target: 5-hydroxytryptamine receptor 1B (Rattus norvegicus, UniProt P28564); experiment: In vitro inhibitory concentration against radioligand [3H]5-HT binding to 5-hydroxytryptamine 1B receptor in rat striatal membrane; format: cell membranes, Striatum
Summary of the method: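 Striatum came from decapitated male rats (~150 g). Membranes were washed in 50 mM Tris-HCl pH 7.4 with a 10 min preincubation at 37 °C. Incubation buffer had 4 mM CaCl2, 0.1% ascorbic acid and 10 μM pargyline. [3H]5-HT 2 nM final, 30 min at 25 °C; nonspecific binding with 5-HT 10 μM. Bound ligand collected by filtration and scintillation-counted; IC50 by curve fitting.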

D(2) dopamine receptor = D(2) dopamine receptor (Rattus norvegicus, UniProt P61169); experiment: In vitro inhibitory concentration against radioligand [3H]spiperone binding to Dopamine receptor D2 in rat striatal membrane; format: cell membranes, Striatum
Summary of the method: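 Rat striatum was used, with incubation buffer 50 mM Tris-HCl pH 7.1 plus pargyline 10 μM, NaCl 120 mM, KCl 5 mM, CaCl2 2 mM, MgCl2 1 mM and 0.1% ascorbic acid. [3H]spiperone 0.2 nM final, 15 min at 37 °C; (-)sulpiride 100 μM defined nonspecific binding. GF/B filtration, scintillation counting, IC50 from fitted curves.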

[4] = target: 5-hydroxytryptamine receptor 1B (Rattus norvegicus) (UniProt P28564); experiment: Compound at 10E-5 M was tested in vitro for the inhibition of radioligand [3H]5-HT binding to 5-hydroxytryptamine 1B receptor in rat striatal membrane; format: cell membranes; conditions: Striatum
[5] = target: Serotonin 1a (5-HT1a) receptor/Adrenergic receptor alpha-1 (Rattus norvegicus) (UniProt P15823+P23944+P43140+P19327); experiment: Selectivity for alpha-1-adrenergic receptor to that of 5-HT1A receptor.; format: protein assay
Summary of the method: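 Ratio of IC50 at α1-adrenoceptors ([3H]prazosin, rat cortex) to IC50 at 5-HT1A receptors ([3H]-8-OH-DPAT, rat hippocampus). Each IC50 came from radioligand displacement curves.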

Chain of 5-hydroxytryptamine receptor 2A (P14842 whole entry): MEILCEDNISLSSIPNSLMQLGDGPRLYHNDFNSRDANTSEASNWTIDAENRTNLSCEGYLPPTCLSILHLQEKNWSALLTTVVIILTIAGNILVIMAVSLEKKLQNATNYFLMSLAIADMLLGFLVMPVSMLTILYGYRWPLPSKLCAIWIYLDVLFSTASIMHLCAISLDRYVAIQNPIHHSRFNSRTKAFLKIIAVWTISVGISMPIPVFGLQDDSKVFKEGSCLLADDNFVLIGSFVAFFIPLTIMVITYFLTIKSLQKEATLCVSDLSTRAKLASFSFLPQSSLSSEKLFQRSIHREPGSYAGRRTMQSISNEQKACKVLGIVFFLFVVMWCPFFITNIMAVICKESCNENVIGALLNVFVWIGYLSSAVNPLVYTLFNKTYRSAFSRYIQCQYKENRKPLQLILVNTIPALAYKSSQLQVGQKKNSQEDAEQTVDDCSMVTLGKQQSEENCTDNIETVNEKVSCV
Chain of 5-hydroxytryptamine receptor 1B (P28564 whole entry): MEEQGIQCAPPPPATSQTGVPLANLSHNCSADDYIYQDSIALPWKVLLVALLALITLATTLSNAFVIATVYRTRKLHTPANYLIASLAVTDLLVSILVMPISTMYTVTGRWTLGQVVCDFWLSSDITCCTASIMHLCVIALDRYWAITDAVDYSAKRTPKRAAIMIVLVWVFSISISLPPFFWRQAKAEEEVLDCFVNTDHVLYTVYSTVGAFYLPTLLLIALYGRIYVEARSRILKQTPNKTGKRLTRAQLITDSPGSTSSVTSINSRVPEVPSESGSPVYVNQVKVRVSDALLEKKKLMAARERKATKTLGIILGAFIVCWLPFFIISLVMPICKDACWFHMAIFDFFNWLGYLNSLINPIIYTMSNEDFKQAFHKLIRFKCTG
Chain of 5-hydroxytryptamine receptor 1B (Rattus norvegicus) (P28564 whole entry): as above

Question: What does the source list for `COc1ccccc1N1CCN(CCCSc2nc3sc(C)c(C)c3c(=O)n2N)CC1`?
Answer: IC50 [1]: 300 nM; IC50 [2]: 0.3 nM; IC50 [3]: 700 nM; IC50 (D(2) dopamine receptor): 60 nM

Question: What does the source list for `Cc1sc2nc(SCCCN3CCN(c4ncccn4)CC3)n(N)c(=O)c2c1C`?
Answer: inhibition [4]: < 50%; IC50 [1]: 1000 nM; IC50 [2]: 6.8 nM; Selectivity [5]: 74; IC50 (D(2) dopamine receptor): 2000 nM

Question: Which results are given for `COc1ccccc1C1CCN(CCCSc2nc3sc(C)c(C)c3c(=O)n2N)CC1`?
Answer: IC50 [1]: 300 nM; IC50 [2]: 0.8 nM; IC50 [3]: 1400 nM; IC50 (D(2) dopamine receptor): 100 nM
